Numbering of substitutions follows the chain as printed.
Columns and labels:
[1] = molecular target: T1, Androgen receptor (Homo sapiens) (UniProt P10275); assay: Potency index, ratio of IC50 for enzalutamide to IC50 for compound for competitive displacement of [3H]R1881 from human AR expressed in LNCaP cells incubated for 24 hrs by scintillation counting method based radioligand competitive binding assay; assay type: cell-based
T1 sequence (whole entry): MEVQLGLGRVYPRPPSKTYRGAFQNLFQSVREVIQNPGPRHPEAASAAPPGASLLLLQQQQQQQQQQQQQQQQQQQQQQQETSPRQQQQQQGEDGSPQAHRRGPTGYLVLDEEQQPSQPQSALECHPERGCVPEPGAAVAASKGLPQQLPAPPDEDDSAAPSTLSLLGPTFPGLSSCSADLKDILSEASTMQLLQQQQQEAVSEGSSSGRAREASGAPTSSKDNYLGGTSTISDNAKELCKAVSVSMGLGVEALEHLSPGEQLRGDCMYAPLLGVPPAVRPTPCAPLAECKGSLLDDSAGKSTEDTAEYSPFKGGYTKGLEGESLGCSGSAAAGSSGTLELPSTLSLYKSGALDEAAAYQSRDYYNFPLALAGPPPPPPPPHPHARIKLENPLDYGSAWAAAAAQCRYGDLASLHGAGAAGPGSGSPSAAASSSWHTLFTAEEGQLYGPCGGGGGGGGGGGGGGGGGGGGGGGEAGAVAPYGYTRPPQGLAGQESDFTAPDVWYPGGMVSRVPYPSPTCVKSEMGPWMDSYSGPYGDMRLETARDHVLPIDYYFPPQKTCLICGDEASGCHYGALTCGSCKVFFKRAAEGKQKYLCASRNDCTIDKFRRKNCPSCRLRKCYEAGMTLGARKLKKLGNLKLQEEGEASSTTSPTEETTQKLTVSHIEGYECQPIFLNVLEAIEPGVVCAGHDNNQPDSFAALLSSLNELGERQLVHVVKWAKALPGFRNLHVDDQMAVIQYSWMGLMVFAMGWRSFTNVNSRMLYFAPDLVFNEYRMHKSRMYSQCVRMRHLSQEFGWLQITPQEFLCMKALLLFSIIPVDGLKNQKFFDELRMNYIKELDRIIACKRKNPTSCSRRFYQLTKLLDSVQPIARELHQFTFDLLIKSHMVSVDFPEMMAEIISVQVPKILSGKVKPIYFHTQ

L02 = assay: Antiproliferative activity against human L02 cells assessed as reduction in cell viability incubated for 6 days by CCK8 assay; assay type: cell-based; details: L02, 144 h
Outline: (§1)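 Cells seeded (2×10^4 per well for VCaP, 1–3×10^3 for the others) and compound added after 24 h as a 9-point, 3-fold serial dilution. Exposure 6 days, then CCK-8 for 1–4 h and absorbance at 450 nm. IC50 from curve fit, mean of at least two independent experiments run in duplicate.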

VCaP [2] = assay: Antiproliferative activity against human VCaP cells assessed as reduction in cell viability incubated for 6 days by CCK8 assay; assay type: functional, cell-based; details: 144 h; outline: as §1
[3] = AUC ( 0 to infinity) in Sprague-Dawley rat at 30 mg/kg, po measured upto 24 hrs by LC-MS/MS analysis; assay type: ADME, organism-based; set-up: dose 30 mg/kg, time infinity, route oral; details: in vivo
Outline: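 Male SD rats (N = 3), single oral 30 mg/kg in PEG200/DMA (9:1, v/v). Blood from retrobulbar vein at 0–24 h; heparinized plasma, protein precipitation with methanol, LC-MS/MS quantitation; parameters by non-compartmental analysis.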

VCaP [4] = assay: Antitumor activity against human VCaP cells xenografted in BALB/c nude mouse assessed as inhibition of tumor growth at 30 mg/kg, po qd administered for 40 days relative to control; assay type: functional; details: Mus musculus, VCaP, po, 960 h; read-out: TGI
Outline: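 Male BALB/c nude mice, 5 weeks old, s.c. 1 × 10^7 VCaP cells in DMEM/Matrigel (1:1). Castrated under Nembutal at 150–200 mm3 and randomized (n = 8–10). Once tumors regrew to 200–350 mm3, oral 30 mg/kg qd for 40 days. TGI = [1 − (T − T0)/(C − C0)] × 100 from mean tumor volumes on first and last treatment days.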

[5] = tested on: T2, Androgen receptor (Homo sapiens), P10275 [F877L]; assay: Antagonist activity against human AR F876L mutant expressed in human PC3 cells assessed as inhibition of 1 nM R1881-induced transactivation incubated for 24 hrs by dual luciferase reporter gene assay; assay type: cell-based
T2 sequence (whole entry): T1 sequence (whole entry) with F877L
Outline: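 PC-3 cells in DMEM/F12 (1:1) with 5% charcoal-stripped FBS, cotransfected with 50 ng F876L AR plasmid and 50 ng AR luciferase reporter per well. 24 h post-transfection, compound plus 1 nM R1881 for 24 h. Firefly luminescence normalized to Renilla; mean ± SEM, n = 3.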

Cc1ccc(-c2c(C)noc2C)cc1Nc1ccc(C#N)c(Cl)c1
Ratio IC50 [1]: 8 | IC50 (L02): 11.3 µM | IC50 (VCaP [2]): 0.7 µM | AUC(0-inf) [3]: 4060 ng·h/mL | inhibition in vivo at 30 mg/kg (VCaP [4]): 44.7% | Activity [5]: Dose-dependent effect
